Measurements pooled from the literature.
Protocols differ between the studies behind these lines.

Structure (SMILES)	test system	conditions	Tmax
Cc1nc(NC(=O)N2CCC[C@H]2C(N)=O)sc1-c1ccnc(C(C)(C)C(F)(F)F)c1	human, plasma	oral, 270 mg, patients	2.02 h
COc1ccc([C@@H]2CN(C(=O)[C@@H](O)CO)C[C@@]2(C)[C@@H](C)O)cc1OC1CN(c2ccc(C)cn2)C1	human, plasma	oral, 1.5 mg, single dose, healthy volunteers	1 h
C[C@@]1(c2cc(NC(=O)c3ccc(C#N)cn3)ccc2F)C=CSC(N)=N1	human, plasma	oral, 3 mg, single dose	1.25 h
C=CC(=O)N(C)CCOc1c(N)ncnc1-c1cc(F)cc(NC(=O)c2ccc(C3CC3)cc2F)c1C	human, blood	oral, 100 mg, single dose, healthy volunteers	1.03 h
Oc1cc(O)c2c(c1)O[C@@H](c1ccc(O)c(O)c1)[C@@H](O)C2	human, plasma	oral, 100 mg, single dose	1 h
Cc1nc(-c2cn3c(n2)-c2ccc(-c4cnn(C(C)(C)C(N)=O)c4)cc2OCC3)n(C(C)C)n1	human, plasma	oral, 6 mg, patients	2.05 h
C#C[C@]1(COP(=O)(O)OP(=O)(O)OP(=O)(O)O)O[C@@H](n2cnc3c(N)nc(F)nc32)C[C@@H]1O	human, plasma	oral, 400 mg, single dose	12.1 h
CCc1nc2c(C)cc(N3CCN(CC(=O)N4CC(O)C4)CC3)cn2c1N(C)c1nc(-c2ccc(F)cc2)c(C#N)s1	human, plasma	oral, 1000 mg, fed, healthy volunteers	2 h
C/C(=C\c1csc(C)n1)[C@@H]1C[C@@H]2O[C@]2(C)CCC[C@H](C)[C@H](O)[C@@H](C)C(=O)C(C)(C)[C@@H](O)CC(=O)N1	human, plasma	intravenous, 20 mg/m², patients	1 h
Cn1cc(-c2ccc(S(=O)(=O)[C@@H]3C[C@@H](C(=O)NC4(C#N)CC4)N(C(=O)C4(C(F)(F)F)CC4)C3)c(C(F)(F)F)c2)cn1	human, plasma	oral, 1 mg, single dose, fasted, healthy volunteers	4 h
COc1cc(N2CCC(N3CCN(C)CC3)CC2)ccc1Nc1ncnc(Nc2ccccc2S(=O)(=O)C(C)C)n1	human, plasma	oral, 125 mg, multiple doses, patients	2.97 h
O=C(Nc1c(Cl)cncc1Cl)c1ccc(OC(F)F)c(OCC2CC2)c1	human, plasma	oral, 0.5 mg, single dose	0.75 h
FC(F)(F)c1ccc(CNc2ccc(Cc3c[nH]c4ncc(Cl)cc34)cn2)cn1	human, plasma	oral, 600 mg, single dose, healthy volunteers	2.5 h
CO[C@@H]1[C@H](OC(=O)N2CC(CCN3CCOCC3)C2)CC[C@]2(CO2)[C@H]1[C@@]1(C)O[C@@H]1CC=C(C)C	human, plasma	subcutaneous, 4.8 mg, single dose, healthy volunteers	0.25 h
CS(=O)(=O)CCC#N	human, plasma	oral, 1000 mg, single dose, fasted	1.5 h
C[C@@H](Nc1cc(F)cc(F)c1)c1cc(C(=O)N(C)C)cc2c(=O)cc(N3CCOCC3)oc12	human, plasma	oral, 360 mg, single dose, patients	1.53 h
CC(C)(O)c1ccccc1-c1ccc2[nH]c(/C=C/c3ccc(C(F)(F)F)cc3)nc2c1	male human, plasma	oral, 1 mg, single dose, fasted	4.44 h
CC(C)[C@](O)(c1ccc2cc(OC(F)F)c(OC(F)F)cc2c1)c1c[nH]nn1	female human, plasma	oral, 450 mg, single dose	1.9 h
c1cnc2ccc(Nc3nc(NC4CC4)c4nc[nH]c4n3)cc2c1	human, plasma	oral, 50 mg/m², patients	5 h
CC(C)n1cc(C#N)c2cc(-n3cc(C(=O)O)cn3)ccc21	human, plasma	oral, 10 mg, single dose, fasted, healthy volunteers	2.8 h
CCc1nc(C(N)=O)c(Nc2ccc(N3CCC(N4CCN(C)CC4)CC3)c(OC)c2)nc1NC1CCOCC1	human, plasma	oral, 80 mg, multiple doses, patients	4.03 h
